{"source": "ChEMBL document CHEMBL1124920", "about": "“cis-diamineplatinum (II) complexes containing phosphono carboxylate ligands as antitumor agents” (J Med Chem, 1990)", "key": {"[1]": {"tested_on": "L1210", "experiment": "Antitumor activity (ip) against CDF1 mice bearing Leukemia L1210 cells", "format": "functional, organism-based", "conditions": "Mus musculus", "outline": "(§1)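 Female CDF1 mice (16-22 g) received 1 × 10^6 L1210 cells ip in 0.5 mL […] on day 0. Test compound was given in 0.5 mL water on day 1, with six mice per dose. The study ended at 3× the control mean survival time (MST), and survivors were scored as dying that day. ILS is the % increase in MST over controls; >25% counts as active, and the maximum possible is 200%.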"}, "[2]": {"tested_on": "Mus musculus", "experiment": "Number of surviving CFW mice bearing Sarcoma 180 ascites (S180a) (6 mice treated i.p.)", "format": "functional, organism-based", "outline": "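Female CFW mice (18-25 g) implanted ip with 2 × 10^6 S180 ascites cells on day 0. Compound given ip in 0.5 mL water on day 1, adjusted to pH 7, six mice per dose. Vehicle and cisplatin control groups included. Run to twice control MST, survivors counted as dying that day. Read-out %ILS of MST; >50% active, maximum 100%.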"}, "[3]": {"tested_on": "L1210", "experiment": "Antitumor activity (ip) against CDF1 mice bearing Leukemia L1210 cells in 6 mice", "format": "functional, organism-based", "conditions": "Mus musculus", "outline": "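Female CDF1 mice (16-22 g) inoculated ip with 1 × 10^6 L1210 cells in 0.5 mL […] on day 0. Compound given day 1 in 0.5 mL water, six mice per dose. Vehicle controls and cisplatin 8 mg/kg positive controls included. Run to 3× control MST, survivors scored as dying then. Read-out %ILS of MST; >25% active, maximum 200%.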"}, "[4]": {"organism": "Mus musculus", "experiment": "Optimal dose in Sarcoma inoculated CFW mice.", "format": "functional, organism-based", "outline": "(§2)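 Female CFW mice (18-25 g) were implanted ip with 2 × 10^6 Sarcoma 180 ascites cells on day 0. Compound was given ip in 0.5 mL water on day 1, with six mice per dose. The run lasted twice the control MST, and survivors were counted as dying then. Activity is % ILS of MST; >50% counts as active, and the maximum is 100%.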"}, "[5]": {"tested_on": "L1210", "experiment": "Optimal dose of the compound measured in mg/kg against CDF1 mice bearing L1210 leukemia cells.", "format": "functional, organism-based", "conditions": "Mus musculus", "outline": "as §1"}, "[6]": {"tested_on": "Mus musculus", "experiment": "Antitumor activity against CFW mice bearing Sarcoma 180 ascites (S180a) following i.p. administration.", "format": "functional, organism-based", "outline": "as §2"}, "[7]": {"tested_on": "M5076", "experiment": "Relative median time for tumors to reach 1 g in drug-treated groups and the control group (T-C in days)", "format": "functional", "outline": "(§3)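 BDF1 mice of either sex (6-10 weeks) were implanted sc on day 0 with ~25 mg M5076 tumor fragments. Dosing was iv on days 5, 9, 13 and 17, with doses given per injection, in groups of eight. Study ended on day 75. Read-outs were % ILS of MST and T-C, the difference in median days for tumors to reach 1 g. Active means ILS ≥25% or T-C >13 days.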"}, "[8]": {"tested_on": "M5076", "experiment": "Antitumor activity of the best % ILS of platinum-phospono carboxylate complex against subcutaneously implanted M5076 reticulum cell sarcoma", "format": "functional", "outline": "as §3"}, "[9]": {"tested_on": "M5076", "experiment": "Optimum dose measured in mg/kg", "format": "functional, organism-based"}}}
{"sequence": "CARBOPLATIN", "values": [{"measurement": "ILS", "setting": "[1]", "value": 90, "unit": "%"}, {"measurement": "Survivors", "setting": "[2]", "value": 4}, {"measurement": "Survivors", "setting": "[3]", "value": 0}, {"measurement": "DOSE", "setting": "[4]", "value": 120, "unit": "mg/kg"}, {"measurement": "DOSE", "setting": "[5]", "value": 80, "unit": "mg/kg"}, {"measurement": "ILS", "setting": "[6]", "value": 95, "unit": "%"}]}
{"sequence": "CISPLATIN", "values": [{"measurement": "T-C", "setting": "[7]", "value": 25}, {"measurement": "ILS", "setting": "[8]", "value": 28, "unit": "%"}, {"measurement": "ILS", "setting": "[1]", "value": 87, "unit": "%"}, {"measurement": "Survivors", "setting": "[2]", "value": 3}, {"measurement": "Survivors", "setting": "[3]", "value": 0}, {"measurement": "DOSE", "setting": "[4]", "value": 8, "unit": "mg/kg"}, {"measurement": "DOSE", "setting": "[9]", "value": 5}, {"measurement": "DOSE", "setting": "[5]", "value": 8, "unit": "mg/kg"}, {"measurement": "ILS", "setting": "[6]", "value": 81, "unit": "%"}]}
